This is an account of results in ChEMBL document CHEMBL2439995, “Synthesis and Evaluation of Quinazolone Derivatives as a New Class of c-KIT G-Quadruplex Binding Ligands” (ACS Med Chem Lett, 2013).

For assay [1], the system named is HGC-27. As to the kind of experiment: Downregulation of c-KIT mRNA expression in HGC27 cells at 1.25 uM after 24 hrs by RT-PCR analysis relative to control. The format is functional, Homo sapiens. In short, it runs like this:
(§1)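 HGC-27 gastric carcinoma cells treated 24 h at final 1.25, 2.5 or 5 µM. c-KIT mRNA quantified by RT-PCR against β-actin, relative to control.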

Assay [2] deals with HGC-27. As to the kind of experiment: Downregulation of c-KIT mRNA expression in HGC27 cells after 24 hrs by RT-PCR analysis relative to control. The format is functional, cell-based. The settings on record: Homo sapiens. An outline of the steps: as §1
Assay [3] has as its system MCF7. Nature of the assay: Binding affinity to full length wild type c-KIT1 G-quadruplex DNA isolated from human MCF7 cells after 48 hrs by dual luciferase reporter gene assay. The format is cell-based. In short, it runs like this:
(§2)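 MCF-7 cells transiently transfected with a luciferase plasmid carrying the full-length wild-type c-KIT promoter or its mutant, plus pRL-TK. Cells treated 48 h with compound at 2.5 µM or a range of concentrations. Firefly signal normalized to pRL-TK, expressed relative to untreated cells (100%). Triplicates, three independent experiments, standard error.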
(In a reporter assay the amount or activity of a reporter protein is the signal.)

A short description of assay [4]: Binding affinity to F-c-KIT2-T G-quadruplex DNA (unknown origin) assessed as change in melting temperature at 5 uM by FRET assay.
For assay [5], the system named is MCF7. As to the kind of experiment: Binding affinity to full length wild type c-KIT1 G-quadruplex DNA isolated from human MCF7 cells at 5 uM after 48 hrs by dual luciferase reporter gene assay relative to control. The format is cell-based. An outline of the steps:
as §2

Assay [6] has as its system MCF7. As to the kind of experiment: Binding affinity to c-KIT2 mutant G-quadruplex DNA isolated from human MCF7 cells at 5 uM after 48 hrs by dual luciferase reporter gene assay relative to control. The format is cell-based. An outline of the steps:
as §2

Assay [7] deals with HGC-27. As to the kind of experiment: Downregulation of c-KIT mRNA expression in HGC27 cells at 5 uM after 24 hrs by RT-PCR analysis relative to control. The format is functional, Homo sapiens. An outline of the steps:
as §1

Assay [8] is described as follows: Binding affinity to c-KIT1 G-quadruplex DNA (unknown origin) at 25 uM by CD spectrophotometric analysis. An outline of the steps:
(§3)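 Circular dichroism spectra of 5 µM c-KIT1 or c-KIT2 oligonucleotide in 10 mM Tris–HCl, pH 7.2, 100 mM KCl, recorded with and without 25 µM ligand. Bands near 263 nm (positive) and 240 nm (negative) monitored.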

Assay [9] is described as follows: Binding affinity to duplex DNA (unknown origin) up to 20 uM by surface plasmon resonance method. An outline of the steps:
(§4)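 SPR binding to immobilized c-KIT1 G-quadruplex or duplex DNA, ligand injected at various concentrations, up to 20 µM. KD obtained by global fitting of the kinetic data to a 1:1 Langmuir binding model.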

Assay [10] concerns MCF7. Nature of the assay: Binding affinity to full length wild type c-KIT2 G-quadruplex DNA isolated from human MCF7 cells at 5 uM after 48 hrs by dual luciferase reporter gene assay relative to control. The format is cell-based. An outline of the steps: as §2
A short description of assay [11]: Binding affinity to F10T duplex DNA (unknown origin) assessed as change in melting temperature at 5 uM by FRET assay.
Assay [12] relates to MCF7. Nature of the assay: Binding affinity to c-KIT2 mutant G-quadruplex DNA isolated from human MCF7 cells at 2.5 uM after 48 hrs by dual luciferase reporter gene assay. The format is cell-based. In short, it runs like this: as §2
In assay [13] the test system is HGC-27. Nature of the assay: Cytotoxicity against HGC27 cells assessed as cell viability after 48 hrs by MTT assay. The format is functional, cell-based. The settings on record: Homo sapiens, HGC-27, 48 h. Background: Tetrazolium dyes change colour on reduction, which living cells bring about.
Assay [14] concerns MCF7. As to the kind of experiment: Binding affinity to c-KIT1 mutant G-quadruplex DNA isolated from human MCF7 cells at 5 uM after 48 hrs by dual luciferase reporter gene assay relative to control. The format is cell-based. An outline of the steps:
as §2

Assay [15] concerns MCF7. Nature of the assay: Binding affinity to full length wild type c-KIT2 G-quadruplex DNA isolated from human MCF7 cells after 48 hrs by dual luciferase reporter gene assay. The format is cell-based. An outline of the steps: as §2
Assay [16] concerns HGC-27. As to the kind of experiment: Downregulation of c-KIT mRNA expression in HGC27 cells at 2.5 uM after 24 hrs by RT-PCR analysis relative to control. The format is functional, Homo sapiens. In short, it runs like this:
as §1

The subject of assay [17] is MCF7. Nature of the assay: Binding affinity to full length wild type c-KIT1 G-quadruplex DNA isolated from human MCF7 cells at 2.5 uM after 48 hrs by dual luciferase reporter gene assay. The format is cell-based. An outline of the steps:
as §2

The nature of assay [18]: Binding affinity to c-KIT2 G-quadruplex DNA (unknown origin) at 25 uM by CD spectrophotometric analysis. An outline of the steps:
as §3

The nature of assay [19]: Binding affinity to biotinylated c-KIT1 G-quadruplex DNA (unknown origin) by surface plasmon resonance method. In short, it runs like this:
as §4

For assay [20], the system named is MCF7. As to the kind of experiment: Binding affinity to c-KIT1 mutant G-quadruplex DNA isolated from human MCF7 cells at 2.5 uM after 48 hrs by dual luciferase reporter gene assay. The format is cell-based. In short, it runs like this: as §2
Assay [21] relates to MCF7. As to the kind of experiment: Binding affinity to full length wild type c-KIT2 G-quadruplex DNA isolated from human MCF7 cells at 2.5 uM after 48 hrs by dual luciferase reporter gene assay. The format is cell-based. An outline of the steps: as §2
A short description of assay [22]: Binding affinity to F-c-KIT1-T G-quadruplex DNA (unknown origin) assessed as change in melting temperature at 5 uM by FRET assay.

pIC50, pKd: −log10 of the molar value. Calls of active or inactive are those of the source. The calls are words filed in the database; no cut-off is given here.

With `CCN(CC)CCC(=O)Nc1ccc(/C=C/c2nc3cc(N4CCN(C)CC4)c(F)cc3c(=O)n2-c2ccccc2)cc1`, the Activity in the assay on HGC-27 [1] is 4.9%; in the assay on HGC-27 [2], “Dose-dependent effect”; in the assay with HGC-27 [7], 52.5%; in the assay on HGC-27 [16], 22.8%. For the same molecule, the inhibition (in general, the percentage by which the read-out fell short of the control) in the assay on MCF7 [3] was “Dose-dependent effect”; with MCF7 [5], 45%; in the assay on MCF7 [6], 22%; in the assay on MCF7 [10] it was 45%; with MCF7 [14] it was 22%; with MCF7 [15], “Dose-dependent effect”. Besides, the ΔTm (commonly the change in melting temperature against a reference sample) worked out at 13.6 °C in [4], 0 °C in [11] and 11.1 °C in [22]. Moreover, the result in assay [8] and in [18] was Active. The result in [9] was inactive. Besides, the inhibition result in the assay on MCF7 [12] and with MCF7 [20] was “inactive” throughout. The pIC50 (usually −log10 of the IC50, conventionally taken in molar units) with HGC-27 [13] is 5.17. Further, the inhibition entry with MCF7 [17] and in the assay with MCF7 [21] was “Active” each time. Besides, in [19], the pKd (as a rule, −log10 of the Kd, conventionally taken in molar units) is 6.21.

In the case of `CN1CCN(c2cc3nc(/C=C/c4ccc(NC(=O)CN5CCCCC5)cc4)n(-c4ccccc4)c(=O)c3cc2F)CC1`, the ΔTm stood at 7.5 °C in assay [4], 0.1 °C in [11] and 4.2 °C in [22]. Besides, the inhibition result with MCF7 [12] and in the assay on MCF7 [20] was “inactive” each time. In the assay with HGC-27 [13], the pIC50 was 5.89. Moreover, the inhibition entry with MCF7 [17] and with MCF7 [21] was “Active” each time.

As to `CN(C)CCNC(=O)c1ccc(/C=C/c2nc3cc(N4CCN(C)CC4)c(F)cc3c(=O)n2-c2ccccc2)cc1`, the ΔTm in assay [4] amounted to 15.9 °C; in assay [11], 0.5 °C; in assay [22] it was 15.1 °C. Moreover, in assay [9], the result was inactive. Besides, the inhibition result in the assay on MCF7 [12] and with MCF7 [20] was “inactive” each time. In addition, in the assay on HGC-27 [13], the pIC50 is 4.67. The inhibition result in the assay with MCF7 [17] and in the assay on MCF7 [21] was “Active” each time. In assay [19], this molecule had a pKd of 5.94.

Turning to `CN1CCN(c2cc3nc(/C=C/c4ccc(NC(=O)CN5CCCC5)cc4)n(-c4ccccc4)c(=O)c3cc2F)CC1`, the ΔTm in [4] stood at 9.4 °C; in assay [11], 0 °C; in [22], 6.4 °C. Moreover, the outcome in assay [9] was inactive. The inhibition result in the assay on MCF7 [12] and in the assay with MCF7 [20] was “inactive” throughout. Besides, the pIC50 with HGC-27 [13] is 5.64. Besides, the inhibition result in the assay with MCF7 [17] and in the assay with MCF7 [21] was “Active” in each case. In addition, the pKd in assay [19] is 6.11.

Consider `CN1CCN(c2cc3nc(/C=C/c4ccc(NC(=O)CCN5CCCCC5)cc4)n(-c4ccccc4)c(=O)c3cc2F)CC1`, for which the ΔTm in assay [4] amounted to 12.6 °C; in assay [11] it was 0 °C; in assay [22], 10.7 °C. Also, in [9], the result was inactive. Also, the inhibition entry in the assay on MCF7 [12] and in the assay on MCF7 [20] was “inactive” in each case. The pIC50 with HGC-27 [13] is 5.09. In addition, the inhibition entry in the assay on MCF7 [17] and with MCF7 [21] was “Active” throughout. Also, the pKd in assay [19] was 6.04.

As for `CN1CCN(c2cc3nc(/C=C/c4ccc(C(=O)NCCCN5CCCC5)cc4)n(-c4ccccc4)c(=O)c3cc2F)CC1`, the ΔTm in [4] stood at 16.8 °C; in assay [11] it was 0.4 °C; in assay [22], 15.9 °C. In addition, the outcome in assay [9] was inactive. The inhibition entry in the assay with MCF7 [12] and in the assay on MCF7 [20] was “inactive” in each case. In addition, the pIC50 with HGC-27 [13] is 4.91. The inhibition result in the assay on MCF7 [17] and in the assay on MCF7 [21] was “Active” in each case. Further, the pKd in assay [19] is 5.70.

Regarding `Cc1ccc(NC(=O)c2ccc(CN3CCN(C)CC3)cc2)cc1Nc1nccc(-c2cccnc2)n1` [IMATINIB], in the assay with HGC-27 [13], the pIC50 is 5.42.

Regarding `CN1CCN(c2cc3nc(/C=C/c4ccc(NC(=O)CCN5CCCC5)cc4)n(-c4ccccc4)c(=O)c3cc2F)CC1`, the results for the ΔTm in [4], in assay [11] and in assay [22] were 12.4 °C, 0 °C and 11.3 °C, respectively. For the same molecule, the result in assay [9] was inactive. Moreover, the inhibition entry with MCF7 [12] and with MCF7 [20] was “inactive” throughout. Moreover, the pIC50 in the assay with HGC-27 [13] was 4.87. Also, the inhibition entry in the assay on MCF7 [17] and with MCF7 [21] was “Active” each time. This molecule also had a pKd in assay [19] of 5.73.

In the case of `CN1CCN(c2cc3nc(/C=C/c4ccc(C(=O)NCCN5CCCC5)cc4)n(-c4ccccc4)c(=O)c3cc2F)CC1`, the ΔTm in assay [4] is 13.4 °C; in [11] it was 0.4 °C; in assay [22], 12.3 °C. Also, the outcome in [9] was inactive. The inhibition entry with MCF7 [12] and in the assay with MCF7 [20] was “inactive” in each case. Moreover, in the assay on HGC-27 [13], the pIC50 is 4.76. Further, the inhibition result with MCF7 [17] and in the assay with MCF7 [21] was “Active” in each case. In assay [19], this molecule showed a pKd of 4.80.

As for `CCN(CC)CC(=O)Nc1ccc(/C=C/c2nc3cc(N4CCN(C)CC4)c(F)cc3c(=O)n2-c2ccccc2)cc1`, the ΔTm in assay [4] turned out to be 7.8 °C; in assay [11], 0 °C; in [22] it was 5.5 °C. Also, the inhibition result with MCF7 [12] and with MCF7 [20] was “inactive” each time. Besides, the pIC50 with HGC-27 [13] was 4.74. For the same molecule, the inhibition result with MCF7 [17] and in the assay on MCF7 [21] was “Active” in each case.

On to `CCN(CC)CCNC(=O)c1ccc(/C=C/c2nc3cc(N4CCN(C)CC4)c(F)cc3c(=O)n2-c2ccccc2)cc1`, for which the Activity in the assay on HGC-27 [1] was 5.7%; in the assay on HGC-27 [2], “Dose-dependent effect”; in the assay with HGC-27 [7] it was 35.7%; in the assay with HGC-27 [16], 10.4%. Further, the inhibition entry in the assay on MCF7 [3] is “Dose-dependent effect”; in the assay with MCF7 [5] it was 37%; in the assay on MCF7 [6], 20%; with MCF7 [10] it was 37%; in the assay on MCF7 [14] it was 20%; in the assay on MCF7 [15], “Dose-dependent effect”. The ΔTm in [4] was found to be 14.3 °C; in assay [11], 0.4 °C; in [22] it was 13.4 °C. Also, the result in assay [8] and in assay [18] was Active. Further, the result in assay [9] was inactive. For the same molecule, the inhibition entry in the assay with MCF7 [12] and in the assay on MCF7 [20] was “inactive” in each case. Also, the pIC50 in the assay with HGC-27 [13] is 5.07. Further, the inhibition result in the assay with MCF7 [17] and in the assay on MCF7 [21] was “Active” each time. The same molecule gave a pKd in [19] of 5.86.
